Compound activity as filed in PubChem BioAssay.
An excerpt weighted towards active compounds, which were near 3.5% of everything screened.
MrgX1 ag: agonists of human MrgX1 receptor, primary screen, HEK293 cells, Fluo-4 calcium flux; Mas-related G-protein coupled receptor member X1 (Homo sapiens), Q96LB2; Fluo-4 calcium fluorescence, agonist mode; stronger effect = higher value; B-score at 10 µM; hit rate 0.44% among 310,000;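 active = calcium response B-score plate-corrected fluorescence ratio at least 3 library SD, with starting fluorescence B-score inside 5 SD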
Target sequence (Q96LB2 whole entry, looked up): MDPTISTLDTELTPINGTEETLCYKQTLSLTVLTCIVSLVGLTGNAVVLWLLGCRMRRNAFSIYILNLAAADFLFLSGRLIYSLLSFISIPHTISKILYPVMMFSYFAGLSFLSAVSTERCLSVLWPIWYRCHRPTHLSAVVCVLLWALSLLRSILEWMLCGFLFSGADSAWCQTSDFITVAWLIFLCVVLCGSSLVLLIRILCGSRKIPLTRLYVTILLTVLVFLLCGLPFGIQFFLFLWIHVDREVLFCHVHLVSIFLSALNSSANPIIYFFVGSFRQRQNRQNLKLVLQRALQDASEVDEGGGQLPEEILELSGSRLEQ
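Material – MrgX1-expressing HEK293 cells · Input – 15,000 cells seeded per well · Dosing – compound as first of three additions · Times – overnight seeding, then 1 h dark dye loading · Measured by – kinetic Fluo-4 NW fluorescence of intracellular calcium · Read-out – B-scored fluorescence response ratio · Benchmarks – positive and negative control wells on each plate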
MrgX1 antagonist: antagonists of human MrgX1 receptor, primary screen, HEK293 cells, Fluo-4 calcium flux; Mas-related G-protein coupled receptor member X1 (Homo sapiens), Q96LB2; BAM8-22 antagonism; stronger effect = lower value; B-score at 10 µM; hit rate 1.3% among 310,000; AID 588676, 2011;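 active = calcium-response B-score plate-corrected more than 3 library SD below zero, starting fluorescence within 5 deviations, no agonist response on first addition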;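 also: peak minus trough fluorescence over baseline after final BAM8-22 challenge near maximal dose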
RGS4 block: RGS4 inhibitors, primary screen, cell-based, HEK293 M3R inducible RGS4, calcium flux | Regulator of G-protein signaling 4 (Homo sapiens), P49798 | Fluo-4 calcium flux; stronger effect = higher value; triggered by carbachol at its EC20 | B-score at 10 µM | hit rate 0.45% among 310,000;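 active = B-score, a plate-corrected calcium signal, over three deviations above library mean, with baseline fluorescence within five deviations of library mean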;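 also: RGS4 expression induced by doxycycline in cells with stable M3 receptor; B-score is computed from the integrated fluorescence ratio over baseline after carbachol; higher B-score means a larger calcium signal and so more RGS4 inhibition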
Target sequence (P49798 whole entry, looked up): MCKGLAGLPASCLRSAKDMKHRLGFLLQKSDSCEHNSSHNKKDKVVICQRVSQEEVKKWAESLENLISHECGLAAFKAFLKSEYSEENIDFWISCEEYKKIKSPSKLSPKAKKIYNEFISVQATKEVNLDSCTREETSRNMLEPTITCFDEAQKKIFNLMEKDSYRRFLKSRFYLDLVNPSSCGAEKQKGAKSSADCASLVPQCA
MrgX1 PAM: positive allosteric modulators of MrgX1, primary screen, HEK293 cells, Fluo-4 calcium flux. Mas-related G-protein coupled receptor member X1 (Homo sapiens), Q96LB2. FDSS; stronger effect = higher value. B-score at 10 µM. hit rate 0.63% among 310,000;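 active = plate-corrected calcium response at least 3 library SD above typical, normal starting fluorescence, not activating the receptor alone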;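 also: compound read alongside a low EC10 to EC30 dose of BAM8-22 agonist; peak minus trough fluorescence over baseline measured at the second addition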
RGS4 act: RGS4 potentiators or activators, primary screen, cell-based, HEK293 M3R inducible RGS4, calcium flux. B-score at 10 µM. hit rate 0.92% among 310,000. carbachol calcium flux Fluo4; stronger effect = lower value. AID 463111, 2010;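 active = B-score of the integrated calcium signal more than 4 SD below the library mean, with starting fluorescence not abnormally high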;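 also: negative B-score means reduced calcium response which marks RGS4 activation or potentiation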
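test system = HEK293 cells with stable M3R and inducible RGS4 | schedule = recording 10 s baseline at 1 Hz, 100 s post-agonist | technique = Fluo4-AM (2 µM) calcium-flux fluorescence, kinetic read | measure = Agonist-evoked peak-minus-minimum fluorescence over baseline, integrated ratio, B score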
RGS4 block valid: enhanced carbachol calcium response, M3R/RGS4 cells, RGS4 inhibitor project, cell-based, validation screen, HEK293 M3R/RGS4, calcium flux. shares compounds with RGS4 block. carbachol calcium Fluo-4 fluorescence; carbachol added at its EC20; 0 = buffer wells, 100 = carbachol control. calcium response, % at 10 µM. hit rate 65% among 1,700. AID 492999, 2010;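 active = duplicate-averaged calcium response above the buffer-only control mean plus 5 SD of those controls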;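 also: integrated fluorescence ratio F max minus min over baseline F0; higher response in RGS4-induced cells means RGS4 inhibition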
RGS4 uninduced: carbachol calcium response in non-induced M3R cells, confirmation, counter-screen for RGS4 inhibitor project, cell-based, HEK293 M3R | AID 493000, 2010 | carbachol calcium Fluo-4; submaximal (EC20) carbachol stimulus; buffer wells 0%, carbachol control wells 100% | shares compounds with RGS4 block | activity (percent), % at 10 µM | hit rate 20% among 1,900; call rule not given here;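 also: RGS4 induction absent so cells express M3R without RGS4; higher means more calcium signal and flags a non-specific hit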
RGS4 inh ctr2: second RGS4 inhibitor counter-screen in uninduced cells lacking carbachol; shares compounds with RGS4 block; HEK293 M3R/RGS4 non-induced, Fluo-4 calcium, no carbachol; normalised: buffer wells 0%, carbachol wells 100%; AID 493001; hit rate 22% among 1,900; calcium response (agonist-mode artifact), % at 10 µM;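 active = duplicate-averaged calcium rise in uninduced cells above buffer wells' mean plus 5 SD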
Active calls of the source: *; i = inactive; x = not tested or not shown.

SMILES	MrgX1 ag	MrgX1 antagonist	RGS4 block	MrgX1 PAM	RGS4 act	RGS4 block valid	RGS4 uninduced	RGS4 inh ctr2
O=C1/C(=C\c2ccc(Cl)cc2Cl)N2CCC1CC2	i	i	7.69*	i	i	6.5%*	i	i
O=C1NC(=O)C(=Cc2ccc(-c3ccc(F)cc3O)o2)C(=O)N1	i	i	39.5*	i	i	73.5%*	31.5%*	10.0%*
CSc1ccc(CN2CCN(Cc3ccccc3Cl)CC2)cc1	i	i	i	i	i	x	x	x
O=C1NC(=O)N(Cc2ccc(F)cc2)C(=O)/C1=C/c1cccs1	i	i	30.2*	i	i	15.0%*	i	i
CC(N)Cc1ccccc1Sc1ccc(O)cc1 (configuration not stated)	i	i	i	i	i	x	x	x
O=C(CN1CCCCC1)c1ccc(F)cc1	i	i	i	i	i	x	x	x
COC(=O)c1c(C)[nH]c(C(=O)C(C)[N+]23CCN(CC2)CC3)c1C (configuration not stated)	i	i	i	i	i	x	x	x
COc1ccc(NP(=O)(Oc2ccc(Cl)cc2)Oc2ccc(Cl)cc2)cc1OC	i	i	11.6*	i	i	42.5%*	i	i
Cc1[nH]c2ccccc2c1CCNCc1cccnc1	i	i	i	i	i	x	x	x
O=C1NC(=O)C(=Cc2ccc(Sc3ccccc3)o2)C(=O)N1	i	i	9.93*	i	i	5.0%*	i	29.0%*
COc1cccc(C(=O)C2CCCN(C3CCOCC3)C2)c1 (configuration not stated)	i	i	i	i	i	x	x	x
O=C(COc1ccccc1F)N1CCN(CCN2C(=O)c3cccc4cccc(c34)C2=O)CC1	i	i	i	i	i	x	x	x
N[C@@H](Cc1cc(Br)c(O)c(Br)c1)C(=O)O	i	i	6.7*	i	i	11.5%*	i	i
CCOC(=O)C1(CCc2ccccc2)CCN(Cc2csc(C(C)=O)c2)CC1	i	i	i	i	i	x	x	x
COc1ccc(OC)c(N2C(=O)NC(=O)/C(=C/c3ccc([N+](=O)[O-])s3)C2=O)c1	i	i	5.8*	i	i	15.0%*	i	i
O=C1NC(=O)C(=Cc2cccc(OCCOc3ccccc3)c2)C(=O)N1	i	i	i	i	i	x	x	x
O=C1NC(=O)N(Cc2ccccc2)C(=O)/C1=C\C=C\c1ccco1	28*	i	5.45*	i	i	19.0%*	i	15.0%*
O=C(Nc1ccc(F)cc1)c1c(O)c2c(n(Cc3ccccc3)c1=O)CCCC2	i	i	i	i	i	x	x	x
CC/C(=N\N1CCCCC1)c1c(O)[nH]c(=O)[nH]c1=O	i	i	4.67*	i	i	8.5%*	i	i
O=C1NC(=O)C(=Cc2coc3ccc(O)cc3c2=O)C(=O)N1	i	i	5.3*	i	i	8.5%*	i	i
Cn1cccc1/C=C1\C(=O)NC(=O)N(Cc2ccco2)C1=O	x	x	i	x	i	x	x	x
CC(O)(CS(=O)(=O)c1cccc(C(F)(F)F)c1)C(=O)Nc1ccc(C(F)(F)F)cc1 (configuration not stated)	i	i	i	i	i	x	x	x
O=C1/C(=C\c2cc3c(cc2Cl)OCO3)N2CCC1CC2	i	i	i	i	i	x	x	x
COc1cc(/C=C/[N+](=O)[O-])ccc1OC(=O)c1cccnc1	i	i	48.6*	i	i	113.0%*	45.0%*	26.5%*
Cc1ccc(/C=C2\C(=O)NC(=S)N(c3cccc(F)c3)C2=O)o1	i	i	15.7*	i	i	34.5%*	i	i
SMILES	MrgX1 ag	MrgX1 antagonist	RGS4 block	MrgX1 PAM	RGS4 act	RGS4 block valid	RGS4 uninduced	RGS4 inh ctr2
C=CCN1C(=O)NC(=O)/C(=C/C=C/c2ccccc2)C1=O	x	x	5.35*	x	i	25.5%*	i	18.5%*
CCNC(=O)[C@H]1O[C@@H](n2cnc3c(N)ncnc32)[C@H](O)[C@@H]1O	i	i	9.75*	i	i	34.5%*	i	i
Cc1ccc(/C=C2\C(=O)NC(=O)N(CCc3ccc(F)cc3)C2=O)o1	i	i	i	i	i	x	i	8.5%*
Cc1cccc(NP(=O)(Oc2ccccc2)Oc2ccccc2)c1C	i	i	i	i	i	x	x	x
CCN(CC)c1ccc(C=C2C(=O)NC(=S)NC2=O)cc1	i	i	36.3*	i	i	56.0%*	29.5%*	i
CCc1ccccc1NC(=O)CNC1CCCCC1	i	i	i	i	i	x	x	x
O=C(NC(=O)N1CCC2(CC1)OCCO2)c1ccc(Cl)cc1	i	i	i	i	i	x	x	x
Nc1c(C(=O)NCc2ccco2)c2nc3ccccc3nc2n1CCN1CCCCC1	i	i	i	i	i	i	i	12.0%*
C=C(CC1CC(O)[C@]2(C)OC3CC4OC5C[C@]6(C)O[C@]7(C)CCC8OC9C[C@]%10(C)OC%11C(C)=CC(=O)OC%11CC%10OC9C[C@@H](C)C8OC7CC6O[C@]5(C)C/C=C\C4OC3CC2O1)C(=O)O (some centres not stated)	i	i	i	i	i	i	i	i
CCCCOc1ccc(CN2CCN(CCO)CC2)cc1	i	i	i	i	i	x	x	x
O=C1/C(=C\c2ccc(Cl)c(Cl)c2)N2CCC1CC2	i	i	21.2*	i	i	16.5%*	i	i
O=c1c2cc(Cl)cc(Cl)c2nc(CN2CCOCC2)n1-c1ccccc1F	i	i	i	i	i	x	x	x
